{"source": "ChEMBL document CHEMBL2331331", "about": "(J Med Chem, 2013)", "key": {"[1]": {"test": "Oral bioavailability in Sprague-Dawley rat at 10 mg/kg/day", "assay_type": "ADME, organism-based", "details": "in vivo", "summary_of_the_method": "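Sprague-Dawley rats, five per group, were dosed orally at 10 mg/kg. Plasma was sampled through jugular vein cannulation. Drug levels were measured by liquid–liquid extraction followed by LC–MS.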"}, "[2]": {"test": "Cmax in Sprague-Dawley rat at 10 mg/kg/day, po measured within 7 hrs", "assay_type": "ADME, organism-based", "set-up": "dose 10 mg/kg/day, route oral", "details": "in vivo"}, "Mus musculus": {"system": "Mus musculus", "test": "Inhibition of FLT3-ITD mutant in human MV4-11 cells xenografted in NOD-SCID mouse assessed as inhibition of STAT5 phosphorylation at 10 mg/kg/day, po after 3 days by immunostaining method relative to vehicle-treated control", "assay_type": "functional, organism-based", "summary_of_the_method": "(§1)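 Mice (NOD-SCID) bearing sc MV4-11 tumors given 10 mg/kg/d by oral gavage. Tumors removed after 2–4 days and formalin-fixed. Sections immunostained for Ki67 (proliferation) or p-STAT5, or TUNEL-stained (apoptosis). Imaged by light microscopy and compared with vehicle group.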"}, "MV4-11 [3]": {"system": "MV4-11", "test": "Induction of apoptosis in FLT3-ITD-positive human MV4-11 cells xenografted in NOD-SCID mouse assessed as increase in apoptotic cells at 10 mg/kg/day, po by TUNEL assay", "assay_type": "functional, organism-based", "details": "TDE = time-dependent effect", "summary_of_the_method": "as §1"}, "MV4-11 [4]": {"system": "MV4-11", "test": "Antitumor activity against FLT3-ITD-positive human MV4-11 cells xenografted in NOD-SCID mouse assessed as tumor regression at 10 mg/kg/day, po administered 18 days measured every 3 days for 18 days", "assay_type": "functional, organism-based", "summary_of_the_method": "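NOD-SCID mice (5–6 weeks) implanted sc with 1 × 10⁸/mL MV4-11 cells (100 μL) in serum-free medium. Grouped at 300–500 mm³, six per group, then dosed orally once daily for 18 days. Vehicle was 12.5% castor oil, 12.5% ethanol, 75% water. Tumor volume = long × short²/2, measured every 3 d.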"}, "MV4-11 [5]": {"system": "MV4-11", "test": "Antitumor activity against human MV4-11 cells xenografted in mouse at 5 mg/kg/day, po after 18 days", "assay_type": "functional, organism-based", "summary_of_the_method": "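MV4-11 sc xenograft mice dosed daily by mouth once tumors reached about 400 mm³, three mice per group; tumor volume followed.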"}, "MV4-11 [6]": {"system": "MV4-11", "test": "Induction of apoptosis in human MV4-11 cells assessed as early apoptotic cells at 0.1 uM after 24 hrs by annexin V-FITC/propidium iodide staining-based FACS flow cytometric analysis (reference value: 1.61%)", "assay_type": "functional"}, "MV4-11 [7]": {"system": "MV4-11", "test": "Induction of apoptosis in human MV4-11 cells assessed as early apoptotic cells at 0.03 uM after 24 hrs by annexin V-FITC/propidium iodide staining-based FACS flow cytometric analysis (reference value: 1.61%)", "assay_type": "functional"}, "MV4-11 [8]": {"system": "MV4-11", "test": "Induction of apoptosis in human MV4-11 cells assessed as early apoptotic cells at 0.003 uM after 24 hrs by annexin V-FITC/propidium iodide staining-based FACS flow cytometric analysis (reference value: 1.61%)", "assay_type": "functional"}, "MV4-11 [9]": {"system": "MV4-11", "test": "Induction of apoptosis in human MV4-11 cells assessed as early apoptotic cells at 0.001 uM after 24 hrs by annexin V-FITC/propidium iodide staining-based FACS flow cytometric analysis (reference value: 1.61%)", "assay_type": "functional"}, "MV4-11 [10]": {"system": "MV4-11", "test": "Induction of apoptosis in human MV4-11 cells assessed as late apoptotic cells at 0.03 uM after 24 hrs by annexin V-FITC/propidium iodide staining-based FACS flow cytometric analysis (reference value: 4.28%)", "assay_type": "functional"}, "SK-OV-3": {"system": "SK-OV-3", "test": "Cytotoxicity against human SKOV3 cells assessed as growth inhibition after 72 hrs by MTT assay", "details": "SK-OV-3, 72 h"}, "U-266": {"system": "U-266", "test": "Cytotoxicity against human U266 cells assessed as growth inhibition after 72 hrs by MTT assay", "details": "U-266, 72 h"}, "LoVo": {"system": "LoVo", "test": "Cytotoxicity against human LoVo cells assessed as growth inhibition after 72 hrs by MTT assay"}, "KARPAS-299": {"system": "KARPAS-299", "test": "Cytotoxicity against human KARPAS299 cells assessed as growth inhibition after 72 hrs by MTT assay", "details": "KARPAS-299, 72 h"}, "U-937": {"system": "U-937", "test": "Cytotoxicity against human U937 cells assessed as growth inhibition after 72 hrs by MTT assay", "details": "U-937, 72 h"}, "Bel-7402": {"system": "Bel-7402", "test": "Cytotoxicity against human Bel7402 cells assessed as growth inhibition after 72 hrs by MTT assay", "details": "Bel-7402, 72 h"}, "MCF7": {"system": "MCF7", "test": "Cytotoxicity against human MCF7 cells assessed as growth inhibition after 72 hrs by MTT assay", "details": "MCF7, 72 h"}, "K562": {"system": "K562", "test": "Cytotoxicity against human K562 cells assessed as growth inhibition after 72 hrs by MTT assay", "details": "K562, 72 h"}, "Jurkat": {"system": "Jurkat", "test": "Cytotoxicity against human Jurkat cells assessed as growth inhibition after 72 hrs by MTT assay"}, "[11]": {"test": "Inhibition of ERK (unknown origin)", "set-up": "species or system Homo sapiens"}, "[12]": {"target": "Dual specificity mitogen-activated protein kinase kinase 1 (Homo sapiens, UniProt Q02750)", "sequence (Q02750 whole entry)": "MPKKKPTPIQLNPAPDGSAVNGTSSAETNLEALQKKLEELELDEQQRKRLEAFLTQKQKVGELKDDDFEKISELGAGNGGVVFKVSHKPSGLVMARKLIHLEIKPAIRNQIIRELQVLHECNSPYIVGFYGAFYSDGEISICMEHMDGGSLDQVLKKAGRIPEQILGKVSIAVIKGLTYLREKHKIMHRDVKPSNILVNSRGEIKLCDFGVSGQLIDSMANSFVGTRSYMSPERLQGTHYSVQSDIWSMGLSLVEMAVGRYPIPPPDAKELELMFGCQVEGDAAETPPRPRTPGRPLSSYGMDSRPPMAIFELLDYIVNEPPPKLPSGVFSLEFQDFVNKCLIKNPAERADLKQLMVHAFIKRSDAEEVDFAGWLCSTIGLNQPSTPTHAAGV", "test": "Inhibition of MEK1 (unknown origin)"}, "[13]": {"target": "Serine/threonine-protein kinase PAK 1 (Homo sapiens, UniProt Q13153)", "sequence (Q13153 whole entry)": "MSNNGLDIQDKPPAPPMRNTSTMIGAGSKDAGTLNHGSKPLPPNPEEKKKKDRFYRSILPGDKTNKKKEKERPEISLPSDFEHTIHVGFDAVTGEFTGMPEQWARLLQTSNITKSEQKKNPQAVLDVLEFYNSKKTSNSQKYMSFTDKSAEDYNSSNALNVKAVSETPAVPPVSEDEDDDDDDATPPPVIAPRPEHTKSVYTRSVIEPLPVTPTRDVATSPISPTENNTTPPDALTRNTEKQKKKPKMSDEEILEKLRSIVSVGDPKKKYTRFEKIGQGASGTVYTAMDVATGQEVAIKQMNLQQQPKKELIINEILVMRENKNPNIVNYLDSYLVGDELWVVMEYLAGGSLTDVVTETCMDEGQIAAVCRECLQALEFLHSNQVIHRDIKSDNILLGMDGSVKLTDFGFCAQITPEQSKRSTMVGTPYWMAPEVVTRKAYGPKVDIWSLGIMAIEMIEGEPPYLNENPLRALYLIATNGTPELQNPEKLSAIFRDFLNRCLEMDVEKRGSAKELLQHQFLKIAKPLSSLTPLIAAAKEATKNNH", "test": "Inhibition of PAK1 (unknown origin)"}, "[14]": {"target": "Serine/threonine-protein kinase/endoribonuclease IRE1 (Homo sapiens, UniProt O75460)", "test": "Inhibition of ERN1 (unknown origin)"}, "[15]": {"target": "Insulin-like growth factor 1 receptor (Homo sapiens, UniProt P08069)", "sequence (P08069 31-736 limits assumed)": "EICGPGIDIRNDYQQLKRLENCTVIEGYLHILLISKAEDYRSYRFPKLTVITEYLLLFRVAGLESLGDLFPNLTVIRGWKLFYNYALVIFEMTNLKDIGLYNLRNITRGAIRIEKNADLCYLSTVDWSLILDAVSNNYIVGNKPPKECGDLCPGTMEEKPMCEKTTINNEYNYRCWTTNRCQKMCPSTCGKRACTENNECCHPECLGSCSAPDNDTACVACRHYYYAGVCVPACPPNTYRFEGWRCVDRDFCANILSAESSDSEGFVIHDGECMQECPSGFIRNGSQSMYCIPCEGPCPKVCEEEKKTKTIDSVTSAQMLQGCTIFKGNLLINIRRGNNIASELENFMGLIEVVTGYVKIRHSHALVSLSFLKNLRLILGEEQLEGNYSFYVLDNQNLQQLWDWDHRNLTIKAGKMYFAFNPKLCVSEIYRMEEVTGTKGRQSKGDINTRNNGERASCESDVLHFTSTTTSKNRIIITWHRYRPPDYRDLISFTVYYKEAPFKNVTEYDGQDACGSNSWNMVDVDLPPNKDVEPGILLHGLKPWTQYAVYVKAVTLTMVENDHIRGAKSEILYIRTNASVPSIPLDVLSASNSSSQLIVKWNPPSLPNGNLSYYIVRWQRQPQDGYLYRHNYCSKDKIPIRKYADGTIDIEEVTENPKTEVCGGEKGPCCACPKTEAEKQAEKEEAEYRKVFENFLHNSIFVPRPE", "sequence (P08069 741-1367 limits assumed)": "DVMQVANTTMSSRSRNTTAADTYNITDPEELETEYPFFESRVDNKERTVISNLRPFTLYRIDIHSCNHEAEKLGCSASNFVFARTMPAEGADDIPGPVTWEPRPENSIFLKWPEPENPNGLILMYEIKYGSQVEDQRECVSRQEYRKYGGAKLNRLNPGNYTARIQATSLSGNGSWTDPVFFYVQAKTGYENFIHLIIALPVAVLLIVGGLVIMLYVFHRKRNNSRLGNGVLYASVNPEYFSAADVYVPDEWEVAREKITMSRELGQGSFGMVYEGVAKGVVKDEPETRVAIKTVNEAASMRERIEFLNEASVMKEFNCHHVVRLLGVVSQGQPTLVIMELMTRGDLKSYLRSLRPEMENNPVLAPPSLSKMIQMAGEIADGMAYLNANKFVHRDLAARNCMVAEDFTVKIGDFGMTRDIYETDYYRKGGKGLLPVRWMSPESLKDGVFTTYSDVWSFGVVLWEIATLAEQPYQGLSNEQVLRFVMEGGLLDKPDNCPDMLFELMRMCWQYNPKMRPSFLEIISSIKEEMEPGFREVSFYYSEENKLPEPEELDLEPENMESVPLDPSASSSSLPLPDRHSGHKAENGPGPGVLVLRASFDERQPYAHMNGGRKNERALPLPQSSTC", "test": "Inhibition of IGF1R (unknown origin)"}, "[16]": {"target": "Serine/threonine-protein kinase Chk1 (Homo sapiens, UniProt O14757)", "test": "Inhibition of CHEK1 (unknown origin)"}, "Aurora kinase A": {"target": "Aurora kinase A (Homo sapiens, UniProt O14965)", "test": "Inhibition of aurora-A (unknown origin)"}, "[17]": {"target": "Tyrosine-protein kinase SYK (Homo sapiens, UniProt P43405)", "test": "Inhibition of SYK (unknown origin)"}, "[18]": {"target": "Receptor tyrosine-protein kinase erbB-4 (Homo sapiens, UniProt Q15303)", "sequence (Q15303 whole entry)": "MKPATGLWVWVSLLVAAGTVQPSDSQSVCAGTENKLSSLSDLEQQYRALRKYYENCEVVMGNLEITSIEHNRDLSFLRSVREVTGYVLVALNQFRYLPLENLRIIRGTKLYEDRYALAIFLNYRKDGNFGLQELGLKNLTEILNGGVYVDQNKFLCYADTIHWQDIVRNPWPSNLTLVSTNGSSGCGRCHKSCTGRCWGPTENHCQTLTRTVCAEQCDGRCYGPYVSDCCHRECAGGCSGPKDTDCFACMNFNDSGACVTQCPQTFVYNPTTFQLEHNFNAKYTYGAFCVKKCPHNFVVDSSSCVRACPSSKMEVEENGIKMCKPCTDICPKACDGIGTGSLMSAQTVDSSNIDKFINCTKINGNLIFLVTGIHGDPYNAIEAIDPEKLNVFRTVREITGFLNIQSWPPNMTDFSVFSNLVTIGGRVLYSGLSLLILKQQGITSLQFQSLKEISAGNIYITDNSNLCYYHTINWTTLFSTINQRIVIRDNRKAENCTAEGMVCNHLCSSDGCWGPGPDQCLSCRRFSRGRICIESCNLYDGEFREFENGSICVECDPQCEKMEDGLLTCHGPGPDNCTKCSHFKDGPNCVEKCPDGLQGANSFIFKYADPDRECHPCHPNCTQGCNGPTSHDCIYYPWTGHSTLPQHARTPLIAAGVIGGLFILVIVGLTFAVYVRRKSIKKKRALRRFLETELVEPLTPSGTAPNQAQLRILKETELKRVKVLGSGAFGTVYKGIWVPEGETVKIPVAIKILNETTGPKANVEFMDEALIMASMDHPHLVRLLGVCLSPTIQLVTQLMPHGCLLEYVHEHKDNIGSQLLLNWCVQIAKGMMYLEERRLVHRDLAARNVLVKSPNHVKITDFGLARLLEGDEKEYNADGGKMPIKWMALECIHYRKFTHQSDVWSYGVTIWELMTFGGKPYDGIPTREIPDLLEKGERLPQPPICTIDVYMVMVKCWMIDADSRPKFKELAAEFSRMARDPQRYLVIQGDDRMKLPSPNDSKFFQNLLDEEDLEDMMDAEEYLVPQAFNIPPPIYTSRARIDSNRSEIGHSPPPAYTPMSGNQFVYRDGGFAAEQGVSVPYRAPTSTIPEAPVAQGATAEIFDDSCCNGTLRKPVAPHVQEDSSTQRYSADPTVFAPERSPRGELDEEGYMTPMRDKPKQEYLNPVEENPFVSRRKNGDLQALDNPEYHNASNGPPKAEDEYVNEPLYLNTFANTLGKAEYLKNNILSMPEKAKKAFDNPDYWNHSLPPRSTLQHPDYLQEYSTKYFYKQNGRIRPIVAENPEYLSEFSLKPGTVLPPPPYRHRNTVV", "test": "Inhibition of ERBB4 (unknown origin)"}, "[19]": {"target": "Platelet-derived growth factor receptor beta (Homo sapiens, UniProt P09619)", "sequence (P09619 whole entry)": "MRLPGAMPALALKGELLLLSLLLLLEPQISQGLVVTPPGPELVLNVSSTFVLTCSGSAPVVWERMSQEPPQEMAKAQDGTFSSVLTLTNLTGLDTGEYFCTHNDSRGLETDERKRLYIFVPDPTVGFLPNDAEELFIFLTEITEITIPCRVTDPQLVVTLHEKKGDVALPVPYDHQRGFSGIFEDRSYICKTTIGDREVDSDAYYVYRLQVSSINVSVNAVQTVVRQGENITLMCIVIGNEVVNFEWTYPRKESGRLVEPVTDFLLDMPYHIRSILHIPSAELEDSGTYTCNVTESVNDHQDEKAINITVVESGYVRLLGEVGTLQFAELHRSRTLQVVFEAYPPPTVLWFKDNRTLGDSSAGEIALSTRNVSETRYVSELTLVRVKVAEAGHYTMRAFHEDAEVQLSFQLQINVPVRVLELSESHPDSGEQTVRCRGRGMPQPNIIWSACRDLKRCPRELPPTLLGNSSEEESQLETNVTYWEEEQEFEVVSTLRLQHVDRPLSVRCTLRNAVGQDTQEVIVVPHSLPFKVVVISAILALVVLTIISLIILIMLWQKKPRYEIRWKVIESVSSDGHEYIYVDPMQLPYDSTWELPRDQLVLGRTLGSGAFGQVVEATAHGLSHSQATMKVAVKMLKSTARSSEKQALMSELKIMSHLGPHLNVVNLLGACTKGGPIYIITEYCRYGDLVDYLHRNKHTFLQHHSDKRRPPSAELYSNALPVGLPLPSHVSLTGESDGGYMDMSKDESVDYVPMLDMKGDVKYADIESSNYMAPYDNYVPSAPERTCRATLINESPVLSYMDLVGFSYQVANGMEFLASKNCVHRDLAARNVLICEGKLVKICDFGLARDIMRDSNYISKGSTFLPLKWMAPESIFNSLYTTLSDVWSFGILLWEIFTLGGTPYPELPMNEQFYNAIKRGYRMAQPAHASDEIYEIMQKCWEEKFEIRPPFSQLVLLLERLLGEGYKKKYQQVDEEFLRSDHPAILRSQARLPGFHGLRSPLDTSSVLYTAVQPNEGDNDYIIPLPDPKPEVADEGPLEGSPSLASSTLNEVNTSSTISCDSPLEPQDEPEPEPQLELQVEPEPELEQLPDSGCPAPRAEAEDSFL", "test": "Inhibition of PDGFRbeta (unknown origin)", "summary_of_the_method": "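Single selected panel of recombinant human protein kinases, screened in vitro. The value reported is the IC50 against each kinase.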"}, "HeLa": {"system": "HeLa", "test": "Cytotoxicity against human HeLa cells assessed as growth inhibition after 72 hrs by MTT assay", "assay_type": "functional, cell-based", "summary_of_the_method": "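MTT viability assay with serial inhibitor dilutions for 72 h at 37 °C, then MTT for 2–4 h and OD read at 570 nm. Leukemia lines were seeded at (1–4) × 10⁴ cells/well and lysed with 20% acidified SDS. Adherent lines were seeded at (2–5) × 10³ cells/well, dosed after 24 h and dissolved in DMSO. Triplicate; mean ± SD.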"}}, "note": "The source made the active and inactive calls. No cut-off for these calls is given here."}
{"smiles": "O=C(Nc1ccc(Oc2ncnc3[nH]ncc23)cc1)Nc1ccc(Cl)c(C(F)(F)F)c1", "values": [{"measurement": "bioavailability", "setting": "[1]", "result": 66.7, "unit": "%"}, {"measurement": "Cmax", "setting": "[2]", "result": 15100, "unit": "ng/mL"}, {"measurement": "inhibition", "setting": "Mus musculus", "result": "Active"}, {"measurement": "Activity", "setting": "MV4-11 [3]", "result": "tde"}, {"measurement": "Activity", "setting": "MV4-11 [4]", "result": "Active"}, {"measurement": "Activity", "setting": "MV4-11 [5]", "result": "Active"}, {"measurement": "Activity", "setting": "MV4-11 [6]", "result": 9.96, "unit": "%"}, {"measurement": "Activity", "setting": "MV4-11 [7]", "result": 8.93, "unit": "%"}, {"measurement": "Activity", "setting": "MV4-11 [8]", "result": 5.16, "unit": "%"}, {"measurement": "Activity", "setting": "MV4-11 [9]", "result": 4.15, "unit": "%"}, {"measurement": "Activity", "setting": "MV4-11 [10]", "result": 17.8, "unit": "%"}, {"measurement": "IC50", "setting": "SK-OV-3", "result": "> 10", "unit": "µM"}, {"measurement": "IC50", "setting": "U-266", "result": "> 10", "unit": "µM"}, {"measurement": "IC50", "setting": "LoVo", "result": "> 10", "unit": "µM"}, {"measurement": "IC50", "setting": "KARPAS-299", "result": "> 10", "unit": "µM"}, {"measurement": "IC50", "setting": "U-937", "result": "> 10", "unit": "µM"}, {"measurement": "IC50", "setting": "Bel-7402", "result": "> 10", "unit": "µM"}, {"measurement": "IC50", "setting": "MCF7", "result": "> 10", "unit": "µM"}, {"measurement": "IC50", "setting": "K562", "result": "> 10", "unit": "µM"}, {"measurement": "IC50", "setting": "Jurkat", "result": 8.72, "unit": "µM"}, {"measurement": "IC50", "setting": "[11]", "result": "> 10", "unit": "µM"}, {"measurement": "IC50", "setting": "[12]", "result": "> 10", "unit": "µM"}, {"measurement": "IC50", "setting": "[13]", "result": "> 10", "unit": "µM"}, {"measurement": "IC50", "setting": "[14]", "result": "> 10", "unit": "µM"}, {"measurement": "IC50", "setting": "[15]", "result": "> 10", "unit": "µM"}, {"measurement": "IC50", "setting": "[16]", "result": "> 10", "unit": "µM"}, {"measurement": "IC50", "setting": "Aurora kinase A", "result": "> 10", "unit": "µM"}, {"measurement": "IC50", "setting": "[17]", "result": "> 10", "unit": "µM"}, {"measurement": "IC50", "setting": "[18]", "result": "> 10", "unit": "µM"}, {"measurement": "IC50", "setting": "[19]", "result": 0.408, "unit": "µM"}, {"measurement": "IC50", "setting": "HeLa", "result": "> 10", "unit": "µM"}]}
